Screening data deposited in PubChem BioAssay by Broad Institute.
Rows were chosen to be rich in hits. Some 3.8% of all compounds tested hit in one or more screens of this group.
ARNT TACC3 PPI = disrupts binding between human ARNT and TACC3; Q9Y6A5; AlphaScreen His-ARNT PAS-B/GST-TACC3 binding, luminescence; TACC3 fragment carries E629A point mutation; inhibition, % at 9.99 µM; 390,000 compounds, 0.66% hits; AID 623870;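 active = mean inhibition of replicates at least 50% and at least half of replicates each reaching 50%; inconclusive = half or more replicates reach 50% but mean below 50%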
FN deposit inh = fibronectin deposition inhibition. AH1F fibroblasts, Alexa488-fibronectin deposition fluorescence, overnight. AID 743247. inhibition, % at 12.6 µM. 350,000 compounds, 0.086% hits;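 active = mean inhibition across replicates of 30% or more, regardless of how many single replicates reach that level; inconclusive = mean under 30% yet at least half of replicates reach 30%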
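material = AH1F fibroblast monolayer depositing Alexa488-labelled fibronectin into matrix | amount = 10000 AH1F cells/well | buffer or medium = DMEM plus 2% serum, read in PBS | incubation = 1 h cell adhesion before compound, then overnight fibronectin incubation | detection = fluorescence at 485 nm excitation, 525 nm emission | evaluation = percent inhibition as loss of matrix-bound fibronectin fluorescence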
SIRT5 inh = sirtuin-5 (human) deacylase inhibition; inhibition, % at 15 µM; AID 652115; Purified SirT5, succinyl-peptide AMC, trypsin-coupled fluorescence; 330,000 compounds, 1.1% hits; Q9NXA8; in the data active = inhibition above about 15%; inconclusive = no clear call, values can overlap the other calls
Target sequence (Q9NXA8 whole entry, looked up): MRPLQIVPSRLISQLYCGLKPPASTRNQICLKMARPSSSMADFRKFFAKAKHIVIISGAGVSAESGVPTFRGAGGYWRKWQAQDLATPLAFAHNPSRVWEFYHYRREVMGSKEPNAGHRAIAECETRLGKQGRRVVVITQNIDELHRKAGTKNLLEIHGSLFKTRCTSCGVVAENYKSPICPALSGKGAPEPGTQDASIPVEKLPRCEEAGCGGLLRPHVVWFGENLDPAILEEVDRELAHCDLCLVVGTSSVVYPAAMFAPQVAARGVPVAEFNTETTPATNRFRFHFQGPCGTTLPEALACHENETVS
FGF22 binding = FGF22 (human) thermal shift binding; recombinant FGF22 thermal shift, SYPRO orange fluorescence; percent of sucrose octasulfate shift, DMSO zero; activity (Tm shift, normalised), % at 9.99 µM; 340,000 compounds, 1.5% hits;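 active = mean Tm shift, scaled 0 neutral to 100 positive control, at about 1.3% or above, every replicate too, limit read from the data; inconclusive = no clear call, values can overlap the other calls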
Target sequence (Q9HCT0 whole entry, looked up): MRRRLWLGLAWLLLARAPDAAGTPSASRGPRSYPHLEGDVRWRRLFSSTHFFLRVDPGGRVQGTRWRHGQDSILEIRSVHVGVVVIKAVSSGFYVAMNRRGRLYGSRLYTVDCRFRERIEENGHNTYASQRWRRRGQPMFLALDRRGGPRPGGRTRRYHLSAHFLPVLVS
DENV2 CPE = inhibitors of DENV2 cytopathic effect; DENV2-infected cells, cytopathic effect rescue, plate reader; CPE inhibition, % at 9.99 µM; 350,000 compounds, 1.7% hits; AID 651640; in the data active = CPE inhibition above about 20%, passing the limit was not always enough; inconclusive = no clear call, values can overlap the other calls; tested in BHK-21 cells
Xi reactivation = activators of X-chromosome reactivation in mouse fibroblasts; activation, % at 7.58 µM; 360,000 compounds, 0.055% hits; XiGFP mouse fibroblasts, % GFP-positive cells imaging, 3 d; cells co-treated with 5-aza-dC sensitizer; scaled so ellipticine positive control = 100%;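 active = mean normalized replicate activation at least 10% and every replicate at or above 10%; inconclusive = only one of the two criteria met; inactive = mean below 10% and not all replicates reach 10%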
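assay system = SV40-immortalized XiGFP fibroblast cells, line 68-5-11 | buffer or medium = DMEM plus 5-aza-dC sensitizer | doses = single-point pinned compound dosing | times = 3-day compound exposure, then 15 min fixation at room temperature | benchmarks = positive control ellipticine, 6 µM final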
Hits are given with their value; - = inactive; ? = inconclusive; . = not tested or not shown; ! = not confirmed by another sample.

SMILES | ARNT TACC3 PPI | FN deposit inh | SIRT5 inh | FGF22 binding | DENV2 CPE | Xi reactivation
Cc1nnc2sc(SCC(=O)Nc3cccc(Cl)c3)nn2c1=O | 65 | . | - | - | - | -
CCCC#Cc1cnc2c(c1)C(=O)N([C@H](C)CO)C[C@H](C)[C@H](CN(C)Cc1ccncc1)O2 | - | - | - | - | - | -
C[C@@H]1CCCCO[C@@H](CN(C)Cc2ccccc2)[C@@H](C)CN([C@@H](C)CO)C(=O)c2cc(NC(=O)C3CCCCC3)ccc2O1 | - | . | - | - | 27 | -
CN(C)CC(=O)Nc1ccc2c(c1)[C@@H]1C[C@@H](CC(=O)NCc3ccccn3)O[C@@H](CO)[C@@H]1O2 | - | . | - | - | - | -
COc1ccc(Cc2nnc(N/N=C/c3ccc(O)cc3)[nH]c2=O)cc1OC | 92 | - | . | . | . | -
O=c1nc(N/N=C/c2c[nH]c3ccccc23)cn[nH]1 | - | - | - | - | - | -
CCCC(=O)N1CCC2(CC1)CN(C(=O)CC)[C@H](CO)c1c2c2ccc(OC)cc2n1C | . | . | - | - | - | -
O=C(C[C@@H]1CC[C@@H]2[C@H](COC[C@H](O)CN2C(=O)c2ccncc2)O1)NCc1ccc(-c2ccccc2)cc1 | - | - | - | . | - | -
CC(C)C(=O)Nc1ccc2c(c1)C(=O)N(C)[C@@H]1CC[C@@H](CC(=O)N[C@@H](C)c3ccccc3)O[C@@H]1CO2 | - | - | . | - | - | -
CCC(=O)N1CC[C@@H]2[C@H]1c1cc(C#Cc3cccc(F)c3)ccc1N(C)[C@H]2CO | - | - | - | - | 127 | -
O=C(Cc1ccc(F)cc1)NCC1CCCO1 (centres undefined) | - | - | - | 43.3 | - | -
C[C@@H]1CN([C@@H](C)CO)C(=O)Cc2cc(N(C)C)ccc2O[C@@H]1CN(C)S(=O)(=O)c1cn(C)cn1 | - | - | - | - | - | -
CC=Cc1ccc2n(c1=O)C[C@@H]1[C@@H](CO)[C@H](C(=O)NCc3ccccc3)[C@H]2N1CC (mixture of isomers) | - | . | - | - | - | -
Cc1ccc(S(=O)(=O)N(C)C[C@@H]2Oc3ncccc3C(=O)N([C@H](C)CO)C[C@@H]2C)cc1 | - | - | - | - | - | -
COc1ccc(C(=O)N/N=C(\C)c2ccccn2)cc1OC | 67 | . | - | - | - | -
C[C@H]1CN([C@@H](C)CO)C(=O)c2cc(NC(=O)Nc3ccccc3)ccc2O[C@@H]1CN(C)Cc1ccncc1 | - | . | - | - | - | -
C[C@H]1COCn2nncc2CC[C@H](C)C(=O)N1 | . | - | . | . | . | -
C/C=C/c1ccc([C@H]2[C@@H](CO)N(C(C)=O)[C@H]2CNC(=O)c2ccccc2)cc1 | - | - | - | - | 23.9 | -
O=C(c1cnccn1)N1CC(=O)N2[C@@H](CO)[C@H](c3ccc(C#CC4CC4)cc3)[C@@H]2C1 | . | - | 23 | . | - | -
COc1ccccc1C(=O)Nc1ccc2c(c1)OC[C@H](C)N(C(C)=O)C[C@H](C)[C@H](OC)CN(C)C2=O | - | - | - | - | . | -
CCc1ccccc1NC(=O)c1cnc2n(c1=O)CCS2 | - | - | - | - | 35 | -
COc1cccc(-c2ccc([C@H]3[C@H](CO)N4C(=O)CN(C(=O)C5CC5)C[C@@H]34)cc2)c1 | . | - | - | . | 29 | -
C[C@H](CO)N1C[C@H](C)[C@@H](CN(C)S(C)(=O)=O)Oc2ccc(NC(=O)CCN3CCOCC3)cc2C1=O | - | - | 23! | - | - | -
CC(C)=CCN1CCN(Cc2ccc3nsnc3c2)CC1CCO (centres undefined) | - | . | - | 43 | - | -
O=C(/C(=C(\[O-])c1ccccc1)[n+]1ccc2ccccc2c1)c1ccccc1 | 50 | - | . | . | . | -
CC(C)c1cc(CNC(=O)CCc2nnc(CCCc3ccccc3)o2)on1 | . | - | - | 43 | - | -
Cc1ccc(S(=O)(=O)N(C)C[C@H]2OCc3cn(nn3)CCCC(=O)N([C@H](C)CO)C[C@H]2C)cc1 | . | - | . | . | . | -
COCCCN(C(=O)c1ccc2ccccc2n1)c1c(N)n(Cc2ccccc2)c(=O)[nH]c1=O | - | 37 | - | - | - | -
